Only some compounds are listed: those with a hit (about 3.7% of all), similar ones and a draw of the others.
EBI2 block: EBI2 receptor antagonists, beta-arrestin recruitment, primary screen, cell-based, luminescence, 7a,25-OHC stimulation, uHTS; inhibition, % at 5 µM; 7a,25-OHC stimulated; AID 651636, 2012; 0.81% of 360,000 active; G-protein coupled receptor 183 (Homo sapiens), P32249; in the data active = inhibition above about 38%;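 also: enzyme fragment complementation signal reports receptor beta-arrestin coupling in cells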
Target sequence (P32249 whole entry, looked up, the tested form may be a part): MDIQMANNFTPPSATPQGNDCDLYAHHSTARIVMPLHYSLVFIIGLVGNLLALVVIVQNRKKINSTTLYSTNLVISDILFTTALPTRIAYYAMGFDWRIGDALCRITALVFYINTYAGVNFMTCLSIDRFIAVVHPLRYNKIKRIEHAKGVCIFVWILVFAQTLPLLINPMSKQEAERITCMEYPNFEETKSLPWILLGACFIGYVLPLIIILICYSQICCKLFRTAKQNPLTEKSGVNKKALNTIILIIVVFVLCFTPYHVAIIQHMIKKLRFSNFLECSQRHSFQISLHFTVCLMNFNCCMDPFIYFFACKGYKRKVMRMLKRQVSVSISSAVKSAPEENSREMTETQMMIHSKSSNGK
MC4R antag cAMP: MC4R antagonists of cAMP signaling, primary screen, cell-based, TR-FRET, antagonist arm of biased-ligand search | Melanocortin receptor 4 (Homo sapiens), P32245 | MC4R-expressing cells, MTII-stimulated cAMP, LANCE TR-FRET | inhibition, % at 6.5 µM | 0.48% of 360,000 active | AID 540295, 2011;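 active = inhibition above its plate's cutoff, the mean of tested wells on that plate plus 3 SD, cut at about 29% in these data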
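Test system: U2OS cells stably expressing human melanocortin 4 receptor (MC4R); also added: Melanotan II challenge; compound: 6.5 µM single dose; timing: 30-min compound preincubation, 1-h Melanotan II challenge, 1-h detection, room temperature; signal: Eu-cAMP/anti-cAMP TR-FRET, emission 671 nm; repeats: one well per compound, no replicates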
Exocytosis inh: LAMP-1 surface exposure blockers, TALL-104 cells – cell-based, flow cytometry, MLPCN library, primary screen | TALL-104 LAMP-1 surface exposure; cells stimulated with thapsigargin and PMA | 0.66% of 360,000 active | inhibition, % at 10 µM;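 active = inhibition above about 55%, limit read from the data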
MC4R ag barr: MC4R agonists recruiting beta-arrestin, primary screen, cell-based, luminescence, agonist arm of biased-ligand search | Melanocortin receptor 4 (Homo sapiens), P32245 | U2OS MC4R beta-arrestin complementation; percent of melanotan II response, DMSO zero | activation, % at 8.9 µM | 0.98% of 360,000 active | AID 540308, 2011;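 active = activation above a per-plate cutoff, the mean activation of sample wells on that plate plus 3 SD, cut at about 8% in these data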
Myeloid diff MLP: induction of myeloid progenitor differentiation, primary screen, cell-based, flow cytometry, MLPCN library. ER-HoxA9 myeloid progenitors, lysozyme-GFP differentiation. AID 624256, 2012. 1% of 360,000 active. calls only at 10 µM;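 active = normalized GFP-positive differentiation at or above the plate's own cutoff, the solvent-only control mean plus 3 SD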;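 also: cells exposed to compound for four days before flow analysis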
EBI2 conf: EBI2 antagonist hit retest, beta-arrestin, confirmation, cell-based, single concentration, luminescence, 7a,25-OHC stimulation; shares compounds with EBI2 block; 7a,25-OHC antagonism; inhibition, % at 5 µM; 29% of 2,400 active;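 active = inhibition of at least 50%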
EBI2 ag: EBI2 agonist activity of antagonist hits, confirmation, counter-screen for EBI2 antagonist project, cell-based, single concentration, agonist mode, luminescence; shares compounds with EBI2 block; EBI2-expressing cells, 60 min; 0% vehicle, 100% 7α,25-dihydroxycholesterol control; activation, % at 5 µM; 2,400 tested, under 10 active;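 active = activation of at least 50%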
bGal counter: E. coli beta-galactosidase enzyme inhibition, confirmation, counter-screen for EBI2 antagonist project, biochemical, luminescence, single concentration. shares compounds with EBI2 block. purified beta-galactosidase, luminescent Galacton Star, 15 min. inhibition, % at 5 µM. 1% of 2,400 active. AID 652176, 2013;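 active = replicate-average signal at least 3 plate SD below neutral wells, shown as high inhibition, flagging enzyme-inhibiting false positives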;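 also: higher means stronger loss of beta-gal luminescence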
Each line names hits and unclear results; the compound was inactive in the other large screens (follow-up assays come after a bar, where shown).

CCc1ccc(C(=O)COC(=O)c2cncc(Br)c2)cc1	none
CCCS(=O)(=O)N1CCN(C(=O)c2ccc(-c3ccccc3)cc2)CC1	EBI2 block 73.4 | EBI2 conf inactive | EBI2 ag inactive | bGal counter inactive
COc1ccccc1CNC(=O)CSc1ccc(Br)cc1	EBI2 block 45 | EBI2 conf inactive | EBI2 ag inactive | bGal counter inactive
C/C(=N\NC(=O)c1ccccc1OCCOc1ccccc1)c1ccccc1F	none
COc1ccc(N(CCC(=O)Nc2ccccc2F)S(=O)(=O)c2ccc(C)cc2C)cc1	none
Cn1cccc1Cc1nnc(SCC(=O)Nc2cccc(F)c2)n1CCc1ccccc1	EBI2 block 45 | EBI2 conf inactive | EBI2 ag inactive | bGal counter inactive
CCN(CC)CCSc1nnc2c3ccccc3n(Cc3ccccc3)c2n1	EBI2 block 54 | EBI2 conf inactive | EBI2 ag inactive | bGal counter inactive
CCOc1ccc(NC(=S)Nc2ccc(C)c([N+](=O)[O-])c2)cc1	EBI2 block 65 | EBI2 conf 66 | EBI2 ag inactive | bGal counter inactive
COc1ccccc1NS(=O)(=O)c1ccc(C(=O)NCCCN2CCOCC2)cc1	none
CCc1nc2ccc(C(=O)NCCOc3ccc(OC)cc3)cn2c1N(CC)Cc1cccc(Br)c1	EBI2 block 74 | EBI2 conf inactive | EBI2 ag inactive | bGal counter inactive
COc1ccc(-c2nn(-c3ccccc3)cc2C(=O)NC2CC2)cc1	none
CCc1ccc(NC(=S)Nc2cccc(OC)c2)cc1	EBI2 block 50 | EBI2 conf inactive | EBI2 ag inactive | bGal counter inactive
COc1cccc(Oc2ccc(C(F)(F)F)cc2NC(=O)CN2C(=O)NC3(CCCC3)C2=O)c1	none
O=c1[nH]c(CN2CCN(c3ncccn3)CC2)nc2c(Br)cc(Br)cc12	none
Cn1c(N)c(C(=O)COC(=O)CSc2cccc3cccc(Cl)c23)c(=O)n(C)c1=O	none
COc1ccc(OC)c(S(=O)(=O)N2CCN(CC(O)COc3ccccc3)CC2)c1 (stereo not given)	EBI2 block 46 | EBI2 conf inactive | EBI2 ag inactive | bGal counter inactive
CCOC(=O)C1CCCN(C(=O)/C=C/c2ccc(Cl)cc2)C1 (stereo not given)	EBI2 block 46 | EBI2 conf inactive | EBI2 ag inactive | bGal counter inactive
Cc1ccc(NC(=O)C2CC2C)c(Cl)c1 (stereo not given)	none
CCOC(=O)N1CCN(C(=O)CNC2CCCCCCC2)CC1	EBI2 block 45 | EBI2 conf inactive | EBI2 ag inactive | bGal counter inactive
COC(=O)/C=C1\SC(=Nc2ccccc2)NC1=O	EBI2 block 52.3 | EBI2 conf 59.4 | EBI2 ag inactive | bGal counter inactive
O=C(c1ccc(CSc2nc3ccncc3[nH]2)cc1)N1CCCCCC1	none
Cc1cc(O)ccc1N/C=C(\C#N)c1nc2ccccc2o1	none
CSc1ccc(C2=CC(=O)C[C@H](c3ccc(Cl)cc3)C2)cc1	EBI2 block 67 | EBI2 conf 52 | EBI2 ag inactive | bGal counter inactive
N#CC(=C1CCCC1)c1nc(-c2ccccc2)cs1	none
Cc1cc(Br)ccc1OCC(=O)NNC(=O)Cc1ccccc1	EBI2 block 46 | EBI2 conf inactive | EBI2 ag inactive | bGal counter inactive
c1ccc(Cn2cc(CNc3ccccc3)nn2)cc1	EBI2 block 49 | EBI2 conf inactive | EBI2 ag inactive | bGal counter inactive
Cc1ccc(C)c2c(N)c3c(nc12)CCCCC3 (tested in a mixture with another compound)	none
COc1ccc(Cn2c(=O)[nH]c3cc(C(=O)NCCc4ccc(S(N)(=O)=O)cc4)ccc3c2=O)cc1	none
COC(=O)c1ccccc1NC(=O)CCCOc1cc(=O)n(C)c2ccccc12	none
COCCNC(=O)C1CCCN(Cc2ccccc2-c2ccccc2)CC1 (stereo not given)	none
CCN(CC)CCSc1nnc2c3cc(F)ccc3n(Cc3ccccc3)c2n1	EBI2 block 56 | EBI2 conf inactive | EBI2 ag inactive | bGal counter inactive
Cc1cccc(Nc2nc(-c3c(C)nc4ccccn34)cs2)c1	EBI2 block 63 | EBI2 conf 54 | EBI2 ag inactive | bGal counter inactive
O=C(C1CCCO1)N1CCN(C(=S)Nc2ccccc2F)CC1 (stereo not given)	none
C/C(=C\c1ccccc1)C(=O)NCc1ccco1	none
CCc1ccc(CCC(=O)N2CCN(S(=O)(=O)c3ccc(Br)cc3)CC2)cc1	EBI2 block 88.3 | EBI2 conf 52.3 | EBI2 ag inactive | bGal counter inactive
O=C(c1[nH]c(C(F)(F)F)nc1-c1ccccc1)N1CCN(Cc2c(F)cccc2Cl)CC1	none (no result: MC4R antag cAMP, MC4R ag barr)
Cc1cc(C(=O)NCC(=O)OCC(=O)N(C2CCCCC2)C2CCCCC2)ccc1[N+](=O)[O-]	EBI2 block 81 | EBI2 conf inactive | EBI2 ag inactive | bGal counter inactive
COC(=O)C1CCN(c2nc3ccccc3nc2C(C#N)C(=O)NCCc2ccccc2)CC1 (stereo not given)	EBI2 block 67 | EBI2 conf inactive | EBI2 ag inactive | bGal counter inactive
C=CCN1CCN(C(=O)c2ccc(-c3ccccc3)cc2)CC1	EBI2 block 77.0 | EBI2 conf inactive | EBI2 ag inactive | bGal counter inactive
Cc1cc(C(=O)COC(=O)C2CCN(C(=O)c3ccc(Cl)cc3)CC2)c(C)n1CC1CCCO1 (stereo not given)	EBI2 block 73 | EBI2 conf 51 | EBI2 ag inactive | bGal counter inactive
O=C(CSc1nc2c(sc3ccccc32)c(=O)n1Cc1ccccc1)NCC1CCCO1 (stereo not given)	none
O=C(OCC(=O)N1CCNC1=O)c1ccccc1Cl	none
CCOC(=O)N1CCN(C(=O)NC2CCCCC2)CC1	none
COC(=O)/C=C1/SC(=Nc2ccc(Cl)c(Cl)c2)NC1=O	none
